Compound activity as filed in PubChem.
Beta cell apopt – blocks beta cell apoptosis; INS-1E cytokine-induced death, ATP luminescence, 48 h; percent of positive-control rescue, neutral wells zero; protection from apoptosis, % (concentration not given with the values); 300,000 tested, 0.8% active; AID 435005;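 active = Every replicate reaches about 75%, or at least half do and their mean reaches it too, limit read from the data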;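 note: higher means more ATP so stronger rescue from cytokine killing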
TMEM16A inh – mouse TMEM16A channel inhibition, primary screen. Q8BHY3. HEK293 TMEM16A/YFP iodide influx fluorescence, ionomycin. normalized B-score (activity score, 25-100; higher = stronger inhibition) at 10 µM. 310,000 tested, 1.2% active. AID 588511;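 active = ratio plate-corrected score three or more library SD toward inhibition, starting fluorescence score within five deviations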;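 note: score derived from kinetic fluorescence span divided by baseline fluorescence per well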
Target sequence (Q8BHY3 whole entry, looked up): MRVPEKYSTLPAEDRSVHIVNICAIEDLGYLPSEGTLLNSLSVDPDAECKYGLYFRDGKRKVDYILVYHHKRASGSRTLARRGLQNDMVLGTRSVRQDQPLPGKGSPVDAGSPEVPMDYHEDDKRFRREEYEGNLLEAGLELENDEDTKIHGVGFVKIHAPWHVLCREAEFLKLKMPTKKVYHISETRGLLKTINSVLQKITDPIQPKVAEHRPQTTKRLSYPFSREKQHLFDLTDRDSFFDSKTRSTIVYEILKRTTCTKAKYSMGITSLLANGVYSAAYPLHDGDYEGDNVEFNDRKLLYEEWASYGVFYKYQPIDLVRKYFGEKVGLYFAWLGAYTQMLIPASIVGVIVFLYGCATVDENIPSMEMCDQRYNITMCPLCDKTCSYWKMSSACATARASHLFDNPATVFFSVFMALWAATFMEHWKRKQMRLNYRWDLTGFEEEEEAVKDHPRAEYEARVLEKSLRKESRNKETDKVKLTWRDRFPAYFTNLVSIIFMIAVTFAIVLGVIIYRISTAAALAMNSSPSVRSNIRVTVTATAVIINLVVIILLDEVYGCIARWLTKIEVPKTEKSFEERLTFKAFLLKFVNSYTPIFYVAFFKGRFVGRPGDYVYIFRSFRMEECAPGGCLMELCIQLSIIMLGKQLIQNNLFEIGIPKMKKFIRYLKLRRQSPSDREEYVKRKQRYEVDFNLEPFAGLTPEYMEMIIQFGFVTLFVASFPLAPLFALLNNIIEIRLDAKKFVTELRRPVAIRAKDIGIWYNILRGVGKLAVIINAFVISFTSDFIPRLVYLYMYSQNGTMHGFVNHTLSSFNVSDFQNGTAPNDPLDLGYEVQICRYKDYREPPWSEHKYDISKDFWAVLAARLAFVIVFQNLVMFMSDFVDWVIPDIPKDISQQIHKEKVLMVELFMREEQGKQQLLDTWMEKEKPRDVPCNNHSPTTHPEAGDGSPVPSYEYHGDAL
ANO1 activ – mouse TMEM16A channel activation, primary screen | HEK293 TMEM16A/YFP-H148Q/I152L, iodide quench fluorescence; hits give low values | B-score at 10 µM | 340,000 tested, 0.3% active | AID 623877;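 active = fluorescence-ratio B-score plate-corrected deviation score at least 3 library SD below zero, with starting fluorescence score within 5 deviations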;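 note: channel opened by trigger with iodide after compound preincubation; score built on the fluorescence ratio of max minus min over baseline; more negative score means more quench and so TMEM16A activation or potentiation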
MC4R antagonist – blocks human MC4R cAMP signaling | P32245 | MC4R-expressing cells, MTII-stimulated cAMP, LANCE TR-FRET | inhibition, % at 6.5 µM | 360,000 tested, 0.48% active | AID 540295;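 active = inhibition above its plate's cutoff, the mean of tested wells on that plate plus 3 SD, cut at about 29% in these data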
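Assay system: human MC4R-expressing U2OS cells; reagent: Melanotan II stimulation of cells; dosing: 6.5 µM single dose; timing: compound 30 min, challenge 1 h, detection 1 h; signal: TR-FRET cAMP assay; replicates: one well per compound, no replicates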
MC4R barr agon – human MC4R agonism via beta-arrestin. P32245. U2OS MC4R beta-arrestin complementation, luminescence; percent of melanotan II response, DMSO zero. activation, % at 8.9 µM. 360,000 tested, 0.98% active;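 active = activation above a per-plate cutoff, the mean activation of sample wells on that plate plus 3 SD, cut at about 8% in these data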
CSC inhib – cancer stem cell inhibition. cancer stem cell-like cells viability, luminescence. 300,000 tested, 1.1% active. AID 2717. inhibition, % at 7.5 µM; in the data active = inhibition above about 75%; tested in HMLE shEcad cells
Numbers stand for hits; - = inactive; ? = inconclusive; . = no result given. Compounds with a hit are over-represented: about 3.8% of the library has one in this group of screens.

SMILES	Beta cell apopt	TMEM16A inh	ANO1 activ	MC4R antagonist	MC4R barr agon	CSC inhib
O=C(/C=C/c1ccc(Cl)cc1Cl)NCCSc1ccccc1	-	25	-	-	-	-
CCCSc1nsc(NC(=O)CC)n1	.	-	-	-	-	-
Nn1c(SCc2ccccc2)nc2ccccc21	.	-	-	-	-	-
O=C(Nc1cc(Cl)cc(Cl)c1)c1ccc(Cn2c(=O)[nH]c3ccsc3c2=O)cc1	-	-	-	-	20	?
COc1cccc(NC(=O)CN(C)C(=O)CC2CCCCC2)c1	.	.	-	-	-	.
Cc1ccc(Cl)cc1N1CCN(S(=O)(=O)N2CCCCC2)CC1	-	-	-9.75	-	-	-
O=C(CSc1nc2cc(Cl)ccc2o1)Nc1ccc(N2CCOCC2)cc1	.	-	-	-	18.5	.
Clc1ccc(CO/N=C/c2c(-c3ccccc3)nc3n2CCS3)c(Cl)c1	-	-	-	-	-	78
C#CC1(O)CCC2C3CCC4=Cc5oncc5CC4(C)C3CCC21C (stereo unspecified)	.	.	.	-	-	.
Cc1ccc(NC(=O)CN(C)C(=O)CSc2nccn2C)cc1	-	.	-	-	-	-
CC1(C(=O)NS(=O)(=O)c2ccccc2Cl)CCN1C(=O)c1cccc2ccccc12 (stereo unspecified)	.	.	.	-	-	.
CC(C)(C)c1cc(-c2nc(N)nc(N)n2)c(O)c(C(C)(C)C)c1	-	-	-	-	-	126
CCCc1ccc(S(=O)(=O)N2CCN(C(C)C(=O)NCc3ccc(OC)cc3)CC2)cc1 (stereo unspecified)	-	.	-	-	-	-
COc1ccc(S(=O)(=O)N2CCN=C2SCc2cccnc2)cc1	-	-	-	-	-	-
COc1ccc(-c2ccc3c(N)c(C(=O)c4cccc(OC)c4)sc3n2)cc1	-	-	-	-	-	-
COCCNC(=S)N1CCC(c2nc(-c3ccc(N(C)C)cc3)no2)CC1	-	-	-	-	-	-
CCOC(=O)c1c(C)sc2c1N(C(=O)CCl)c1cc(Cl)ccc1S2	-	-	-	-	-	129.8
CCN(C(=O)CSc1ncnc2sc(C)c(C)c12)C1CCS(=O)(=O)C1 (stereo unspecified)	-	-	-40	-	-	-
Cc1nc(NC(=O)c2ccc(Br)o2)ccc1Br	.	.	-	-	-	.
CC(=O)c1cn(CCOc2cc(C)ccc2C)c2ccccc12	89	-	-	-	-	-
O=S(=O)(NCC1(N2CCOCC2)CCCCC1)c1ccccc1Cl	-	-	-	-	-	-
CC1CN(C(=O)COC(=O)Cc2ccc(Cl)cc2)CC(C)O1 (stereo unspecified)	-	.	-	-	-	-
O=C(Oc1c(Cl)cc(Cl)c2cccnc12)c1cccs1	75	-	-	-	-	121
N#Cc1c(N)c(C#N)c(-c2ccc(O)cc2)c2c1CCCC2	-	-	-	-	-	-
C=CCn1c(SCCC)nc2sc3c(c2c1=O)CCc1ccccc1-3	-	-	-	-	-	83
SMILES	Beta cell apopt	TMEM16A inh	ANO1 activ	MC4R antagonist	MC4R barr agon	CSC inhib
CCOc1ccc(C(=O)c2cc([N+](=O)[O-])ccc2N2CCOCC2)cc1	79	-	-	-	-	-
CCCC(=O)NC(c1ccccc1OC)c1ccc2cccnc2c1O (stereo unspecified)	95.2	-	-	-	-	119.4
O=C(O)C1CCN(c2nc(-c3ccccc3)nc3c2oc2ccccc23)CC1	-	-	-	-	-	-
Cn1c(-c2ccccc2)cc2c3no[n+]([O-])c3ccc21	106	-	-	-	-	108
Cc1ccc(C(=O)c2c(C)oc3c2C(=O)C(=O)c2ccccc2-3)cc1	124.1	25	-17.9	-	-	-
CCCCC(=O)NC(c1ccc(N(C)C)cc1)c1ccc2cccnc2c1O (stereo unspecified)	94	-	-	-	-	108
NC(CCc1ccccc1)c1csc(NC(=O)NCC2CCCCC2)n1 (stereo unspecified)	.	.	.	-	8.7	.
CCCCNC(=O)C1(N2C(=O)c3ccccc3C2=O)CCCC1	.	.	.	-	-	.
O=S(=O)(N/N=C/c1ccc(F)cc1)c1ccccc1	-	25	-	-	-	-
O=c1c(Cl)c(NCc2ccccc2)cnn1C12CC3CC(CC(C3)C1)C2	-	-	-	-	-	77
O=C(CN1CCN(S(=O)(=O)c2ccccc2)CC1)NC(=O)NCc1ccccc1	-	-	-10.5	-	-	.
O=C1c2cccc3cccc(c23)C(=O)N1CCN1CCN(CC(O)COc2ccc3ccccc3c2)CC1 (stereo unspecified)	-	-	-	-	-	104.5
CC(C)N(C(=O)c1nn(C)c2c1CSc1ccccc1-2)C1CCCCC1	-	25	-	-	-	-
Cc1c(C)c2c(OCC(=O)NCC3CCC(C(=O)O)CC3)cc3c(c2oc1=O)CCC(C)(C)O3 (stereo unspecified)	.	.	.	-	-	.
COc1ccc(CNC(=O)CC2C[C@H](C(=O)N3CCOCC3)[C@@]3(CCC4CCCC4)c4[nH]c5ccccc5c4CCN3C2=O)cc1OC (stereo partly specified)	-	.	.	-	-	.
CC(C)C[C@H]1CN=C(Nc2ccccc2)N1CC1CCC(C(C)(C)C)CC1 (stereo partly specified)	111	100	-	-	-	79
Cc1c(C(=O)N(Cc2ccccc2)Cc2cccs2)cnn1-c1ccc(Cl)cc1	.	-	-	-	-	80
CC(=O)Nc1ccc(S[C@@H](CCN2CC[C@H](C(C)(C)C)CCC2=O)c2ccccc2)cc1	-	.	-	-	-	-
COc1ccc(N=N/C(=C\O)C(=O)c2cccs2)cc1	.	-	-	-	-	88
COc1ccc(C(N)c2csc(Nc3cc(Oc4ccccc4)ncn3)n2)cc1 (stereo unspecified)	.	.	.	-	-	.
Cn1c(SCC(=O)Nc2ccc(NC(=O)c3ccccc3)cc2)nnc1-c1ccncc1	-	-	-	-	-	-
N#C/C(=N\Nc1ccc(Cl)c(Cl)c1)C(=O)C1CC1	-	-	-	-	-	-
O=C(Oc1c(CN2CCOCC2)cc(Cl)c2cccnc12)c1ccccc1Cl	-	-	-	-	-	-
CC(=O)C1=C(c2ccc(Br)cc2)C(=O)c2ccccc2C1=O	107	-	-	-	-	114
Cc1ccc(S(=O)(=O)N(C)C)cc1NC(=O)c1cc(=O)[nH]c2ccccc12	-	-	-6.6	-	-	-
CO/N=C/c1ccc(N2CCN(C(=O)c3ccc(F)cc3)CC2)c([N+](=O)[O-])c1	.	100	-	-	-	-
Cc1ccn2c(Nc3ccccc3C)c(-c3ccccn3)nc2c1	94.1	-	-	-	-	-
C[C@H](CO)N1C[C@H](C)[C@@H](CN(C)C(=O)NC2CCCCC2)Oc2ccc(NC(=O)Nc3ccc(C(F)(F)F)cc3)cc2C1=O	-	.	-5	-	-	-
Cc1cccc(CS(=O)(=O)c2ncc(Cl)c(C(=O)Nc3c(C)cccc3C)n2)c1	.	-	-	-	-	.
